Measured values: ChEMBL document CHEMBL5325402, “Exploration of novel hexahydropyrrolo[1,2-e]imidazol-1-one derivatives as antiviral agents against ZIKV and USUV” (Eur J Med Chem, 2023)
Active and inactive are the calls of the source. The calls are words filed in the database; no cut-off is given here.

How the values were obtained:
[1] = Selectivity index, ratio of CC50 for African green monkey Vero cells infected with ZIKV MR766 to EC50 for ZIKV MR766 infected in African green monkey Vero cells; format: toxicity, cell-based; details: read-out: Ratio CC50/EC50
[2] = test system: Zika virus; experiment: Antiviral activity against ZIKV MR766 infected in African green monkey Vero cells assessed as reduction in plaque formation pretreated with virus for 1 hr followed by infection of cells with compound treated-virus for 2 hrs and further treatment of compound for 72 hrs by crystal violet staining based assay; format: functional, organism-based; details: time 75.0 hrs
In short: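 Plaque reduction assay. Vero cells were seeded 6 × 10^4/well. ZIKV (MOI 0.005) was preincubated with serial compound dilutions for 1 h at 37 °C, then adsorbed on cells for 2 h. After two washes, cells were overlaid with 1.2% methylcellulose in DMEM for 72 h, then fixed and stained with 0.1% crystal violet for 30 min. Plaques counted; EC50/EC90 from variable-slope sigmoidal fits.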

[3] = test system: Zika virus; experiment: Antiviral activity against ZIKV MR766 infected in African green monkey Vero cells assessed as viral growth inhibition at 0.13 to 100 uM pretreated with cells 2 hrs prior to viral infection by time of addition assay; format: functional, organism-based; details: dose 0.13-100 µM
In short: (§1)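 Time-of-addition assay in Vero. Serial dilutions (100 to 0.13 μM) were added to cells 24 h or 2 h before infection, during the 2 h infection, or post-infection for 24 h (USUV) or 30 h (ZIKV). Cells were fixed in cold acetone-methanol (50:50) and infected cells detected by indirect immunostaining. EC50/EC90 came from variable-slope sigmoidal fits; mean of three independent experiments.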

[4] = Cytotoxicity against human Huh-7 cells infected with ZIKV MR766 pretreated with virus for 1 hr followed by infection of cells with compound treated-virus for 30 hrs by MTS assay; format: toxicity, cell-based
In short: (§2)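 MTS viability assay. Cells were treated under the same conditions as the antiviral assays. Absorbance was expressed as % of medium-only cells, and CC50 was derived from the curve. Seeding densities were 1.2 × 10^4/well for Vero, 1.3 × 10^4/well for A549 and 1.6 × 10^4/well for Huh7. DMEM with 2% FBS.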

[5] = Cytotoxicity against African green monkey Vero cells infected with USUV 3345 isolate Arb276 pretreated with virus for 1 hr followed by infection of cells with compound treated-virus for 20 hrs by MTS assay; format: toxicity, cell-based; details: chlorocebus sabaeus; in short: as §2
[6] = test system: Zika virus; experiment: Antiviral activity against ZIKV MR766 infected in human Huh-7 cells assessed as reduction in viral replication pretreated with virus for 1 hr followed by infection of cells with compound treated-virus for 30 hrs by focus reduction assay; format: functional, organism-based; details: for EC50: MR766, Huh-7; for EC90: MR766, Huh-7, time 31 hrs
In short: (§3)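 Dose-response: serial dilutions (100 to 0.13 μM) preincubated 1 h at 37 °C with virus (MOI 0.02), then added to cells for 20 h (USUV) or 30 h (ZIKV) in 2% FBS DMEM. Cells per well: Vero 1.2 × 10^4, A549 1.3 × 10^4, Huh7 1.6 × 10^4. Foci immunostained and counted. EC50/EC90 fitted by variable-slope sigmoidal curve, mean of three independent experiments.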

[7] = test system: Usutu virus; experiment: Antiviral activity against USUV 3345 isolate Arb276 infected in African green monkey Vero cells assessed as viral growth inhibition at 0.13 to 100 uM pretreated with cells 24 hrs prior to viral infection by time of addition assay; format: functional, organism-based; details: dose 0.13-100 µM; in short: as §1
[8] = test system: Zika virus; experiment: Antiviral activity against ZIKV MR766 infected in African green monkey Vero cells assessed as viral growth inhibition at 0.13 to 100 uM pretreated with cells 24 hrs prior to viral infection by time of addition assay; format: functional, organism-based; details: dose 0.13-100 µM; in short: as §1
[9] = test system: Usutu virus; experiment: Antiviral activity against USUV 3345 isolate Arb276 infected in African green monkey Vero cells assessed as titer reduction in viral progeny production at 15 uM treated for 2 hrs followed by virus removal and subsequent addition of medium containing compound measured after 48 hrs by focus reduction assay; format: functional, organism-based; details: time 50.0 hrs
In short: (§4)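 Vero cells seeded 6.5 × 10^4/well, exposed in duplicate for 2 h at 37 °C to virus (MOI 0.1) mixed with compound at 5 or 15 μM. After three washes, medium containing compound was added for 48 h. Supernatants were clarified and titred on Vero by focus reduction (USUV, FFU/ml) or plaque assay (ZIKV, PFU/ml). DMSO-matched infected controls; mean of three experiments.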

[10] = test system: Usutu virus; experiment: Antiviral activity against USUV 3345 isolate Arb276 infected in human Huh-7 cells assessed as reduction in viral replication pretreated with virus for 1 hr followed by infection of cells with compound treated-virus for 20 hrs by focus reduction assay; format: functional, organism-based; details: Usutu virus, 3345, Huh-7; for EC90: time 21 hrs; in short: as §3
[11] = test system: Zika virus; experiment: Antiviral activity against ZIKV MR766 infected in African green monkey Vero cells assessed as titer reduction in viral progeny production at 15 uM treated for 2 hrs followed by virus removal and subsequent addition of medium containing compound measured after 48 hrs by plaque reduction assay; format: functional, organism-based; details: time 50.0 hrs; in short: as §4
[12] = test system: Usutu virus; experiment: Antiviral activity against USUV 3345 isolate Arb276 infected in African green monkey Vero cells assessed as viral growth inhibition at 11 to 100 uM pretreated with virus for 1 hr followed by infection of cells with compound treated-virus for 20 hrs by focus reduction assay relative to control; format: functional; details: dose 11-100 µM, time 21 hrs
In short: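 Virus (MOI 0.02) preincubated with compound 1 h at 37 °C, then mixture put on Vero cells (1.2 × 10^4/well, seeded the day before) in DMEM with 2% FBS for 30 h (ZIKV) or 20 h (USUV) at 37 °C. Fixed in cold acetone-methanol, foci immunostained with anti-flavivirus E 4G2 antibody and counted. % infection is relative to DMSO-treated wells. Screen used 100, 33 and 11 μM.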

[13] = test system: Usutu virus; experiment: Antiviral activity against USUV 3345 isolate Arb276 infected in African green monkey Vero cells assessed as viral growth inhibition at 0.13 to 100 uM pretreated with cells 2 hrs prior to viral infection by time of addition assay; format: functional, organism-based; details: dose 0.13-100 µM; in short: as §1
[14] = Cytotoxicity against human A549 cells infected with ZIKV MR766 pretreated with virus for 1 hr followed by infection of cells with compound treated-virus for 30 hrs by MTS assay; format: toxicity, cell-based; in short: as §2
[15] = Selectivity index, ratio of CC50 for African green monkey Vero cells infected with USUV 3345 isolate Arb276 to EC50 for USUV 3345 isolate Arb276 infected in African green monkey Vero cells; format: toxicity, cell-based; details: read-out: Ratio CC50/EC50
[16] = test system: Zika virus; experiment: Antiviral activity against ZIKV MR766 infected in African green monkey Vero cells assessed as reduction in viral replication pretreated with virus for 1 hr followed by infection of cells with compound treated-virus for 30 hrs by focus reduction assay; format: functional, organism-based; details: for EC90: time 31 hrs
[17] = Selectivity ratio of EC50 for antiviral activity against ZIKV MR766 infected in African green monkey Vero cells pretreated with cells 24 hrs prior to viral infection to EC50 for antiviral activity against ZIKV MR766 infected in African green monkey Vero cells treated immediately after viral infection for 30 hrs; format: functional, Zika virus
In short: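 Time of addition: serial dilutions (100 to 0.13 μM) put on cells either 24 h before infection or after infection for 30 h (ZIKV). Infected cells fixed in acetone-methanol and immunostained. EC50 computed for each treatment condition by sigmoidal fit; the ratio compares the two EC50s.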

[18] = test system: Zika virus; experiment: Antiviral activity against ZIKV MR766 infected in human A549 cells assessed as reduction in viral replication pretreated with virus for 1 hr followed by infection of cells with compound treated-virus for 30 hrs by focus reduction assay; format: functional, organism-based; details: for EC90: time 31 hrs; in short: as §3

Structure (SMILES)	selectivity ratio [1]	Activity [2]	Activity [3]	CC50 at 31 h [4] [µM]	CC50 at 21 h [5] [µM]	EC50 [6] [µM]	EC90 [6] [µM]	Activity [7]	Activity [8]	Activity [9]	EC50 [10] [µM]	EC90 [10] [µM]	Activity [11]	inhibition (INH) [12] [%]	Activity [13]	CC50 at 31 h [14] [µM]	selectivity ratio [15]	EC50 [16] [µM]	EC90 [16] [µM]	Ratio EC50 [17]	other results
O=C1[C@@H]2CCCN2[C@@H](c2ccc([C@H]3C[C@@H](O)[C@@H](CO)O3)cc2)N1c1ccc([N+](=O)[O-])cc1	> 63	Active	inactive	> 500	> 500	2.26	4.26	Active	Active	Active	3.91	5.77	Active	100	inactive	> 500	> 198	7.96	12.3	5	EC50 [18]: 3.95 µM; EC90 [18]: 10.9 µM
O=C1C[C@H](c2ccc([C@H]3N(c4ccc([N+](=O)[O-])cc4)C(=O)[C@@H]4CCCN43)cc2)O[C@@H]1CO	> 51	Active	inactive	> 500	> 500	2.36	4.19	Active	Active	Active	4	6.28	Active	100	inactive	> 500	> 181	9.73	15.4	5	EC50 [18]: 3.8 µM; EC90 [18]: 10.2 µM
